Measured values: ChEMBL document CHEMBL1148546, “3-Arylpiperazinylethyl-1H-pyrrolo[2,3-d]pyrimidine-2,4(3H,7H)-dione derivatives as novel, high-affinity and selective alpha(1)-adrenoceptor ligands” (Bioorg Med Chem Lett, 2006)

What was measured:
[1] = molecular target: T1, Alpha-1D adrenergic receptor (Rattus norvegicus) (UniProt P23944); test: Antagonistic activity at ADRA1D in rat thoracic aorta; type: functional, tissue-based
T1 sequence (whole entry): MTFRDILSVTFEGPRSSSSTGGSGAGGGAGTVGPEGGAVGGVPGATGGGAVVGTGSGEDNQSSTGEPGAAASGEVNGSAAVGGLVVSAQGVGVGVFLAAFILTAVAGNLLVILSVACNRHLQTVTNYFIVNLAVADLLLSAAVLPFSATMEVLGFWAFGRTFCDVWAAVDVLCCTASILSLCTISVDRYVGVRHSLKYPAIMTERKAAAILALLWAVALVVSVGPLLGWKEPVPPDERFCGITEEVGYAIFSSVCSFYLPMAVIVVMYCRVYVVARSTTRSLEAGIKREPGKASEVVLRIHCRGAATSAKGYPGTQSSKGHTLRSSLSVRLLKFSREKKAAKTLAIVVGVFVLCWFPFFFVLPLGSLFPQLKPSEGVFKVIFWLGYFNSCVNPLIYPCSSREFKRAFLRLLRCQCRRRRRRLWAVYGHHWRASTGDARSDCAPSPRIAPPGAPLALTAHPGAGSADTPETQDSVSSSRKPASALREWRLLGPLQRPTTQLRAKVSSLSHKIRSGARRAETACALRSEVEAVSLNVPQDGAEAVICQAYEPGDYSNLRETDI
Procedure, shortened: (§1)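 Antagonism in isolated rat tissues: prostatic vas deferens (α1A), spleen (α1B), thoracic aorta (α1D). Each compound tested at a single concentration, and each concentration was investigated at least four times. pKb was calculated by the van Rossum method. pA2 was derived from Arunlakshana–Schild plots. WB4101 was used as the standard.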

[2] = molecular target: T2, Alpha-1B adrenergic receptor (Rattus norvegicus) (UniProt P15823); test: Antagonistic activity at ADRA1B in rat spleen; type: functional, tissue-based; procedure, shortened: as §1
T2 sequence (whole entry): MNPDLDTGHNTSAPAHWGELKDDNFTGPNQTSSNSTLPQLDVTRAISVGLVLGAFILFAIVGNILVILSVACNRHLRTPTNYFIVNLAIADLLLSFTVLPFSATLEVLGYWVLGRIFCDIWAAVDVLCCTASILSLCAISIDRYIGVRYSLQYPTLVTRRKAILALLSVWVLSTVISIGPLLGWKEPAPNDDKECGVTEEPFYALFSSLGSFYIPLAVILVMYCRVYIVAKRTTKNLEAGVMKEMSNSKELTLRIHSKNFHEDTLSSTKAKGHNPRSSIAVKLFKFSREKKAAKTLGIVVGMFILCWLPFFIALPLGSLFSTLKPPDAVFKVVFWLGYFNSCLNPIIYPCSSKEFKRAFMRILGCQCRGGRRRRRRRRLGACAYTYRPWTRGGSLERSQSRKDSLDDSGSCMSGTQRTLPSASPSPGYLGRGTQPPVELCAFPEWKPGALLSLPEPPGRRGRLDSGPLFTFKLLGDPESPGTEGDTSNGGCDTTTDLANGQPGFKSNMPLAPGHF

Row | pKb [1] | pKb [2] | Compound
1 | 7.69 | 8.03 | COc1ccc(-c2cc3c(=O)n(CCN4CCN(c5ccccc5Cl)CC4)c(=O)[nH]c3[nH]2)cc1
2 | 7.78 | 7.5 | Cc1ccc(-c2cc3c(=O)n(CCN4CCN(c5ccccc5Cl)CC4)c(=O)[nH]c3[nH]2)cc1
3 | 7.66 | 6.64 | O=c1[nH]c2[nH]c(-c3ccc(Cl)cc3)cc2c(=O)n1CCN1CCN(c2ccccc2Cl)CC1

Row | Compound | pKb [1] | pKb [2]
4 | Cc1ccc(-c2cc3[nH]c(=O)n(CCN4CCN(c5ccccc5Cl)CC4)c(=O)c3[nH]2)cc1 | 6.44 | 6.37
